FID counter – fluorescent intercalator displacement, NS3 helicase counter-screen | DNA fluorescent intercalator displacement, fluorescence | inhibition, % at 7.9 µM | actives 0.17% (n = 290,000) | AID 1845; in the data active means inhibition above about 37%;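 further: 0% = vehicle and 100% = reference compound; higher means more ethidium bromide displaced from hairpin DNA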
ZTA counter – counter-screen for EBNA-1 inhibitors: inhibitors of Epstein-Barr virus ZTA. ZTA-DNA binding, fluorescence polarization. inhibition, % at 11 µM. actives 0.15% (n = 320,000). AID 2234; in the data active means inhibition above about 33%
Target sequence (P03206 whole entry, looked up): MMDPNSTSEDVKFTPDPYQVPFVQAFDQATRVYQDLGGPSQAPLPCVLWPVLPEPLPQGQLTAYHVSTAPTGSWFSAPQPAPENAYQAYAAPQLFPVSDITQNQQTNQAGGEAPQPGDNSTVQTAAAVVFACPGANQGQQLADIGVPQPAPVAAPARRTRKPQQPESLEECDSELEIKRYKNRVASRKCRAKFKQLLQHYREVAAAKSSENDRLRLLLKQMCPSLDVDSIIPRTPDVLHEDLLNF
GRIN3A LBD mod – modulates the human NR3A ligand-binding domain; NR3A LBD differential scanning fluorimetry, Tm shift; 0% = protein alone, 100% = glycine-bound protein; Tm shift relative to glycine control, % at 25 µM; actives 2.5% (n = 340,000); AID 1259313;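 active means melting temperature shift of at least 10% of the positive control shift, at one fixed dose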
EBNA-1 inh – blocks EBNA-1 binding to DNA | EBNA-1 DNA binding, fluorescence polarization | inhibition, % at 14.8 µM | actives 0.34% (n = 300,000) | AID 1950; in the data active means inhibition above about 28%
NS3 helicase inh – HCV NS3 helicase inhibition; inhibition, % at 10.9 µM; AID 1800; NS3 helicase DNA unwinding, Cy5 molecular beacon fluorescence; actives 0.56% (n = 290,000);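 active means inhibition above the mean of all tested compounds plus 3 SD, set per campaign, cut at about 35% in these data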;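 further: 0% = DMSO wells and 100% = thioflavine S control wells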
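test system = hepatitis C virus NS3 helicase domain fragment enzyme | reagent = annealed dual-labelled DNA beacon duplex, ATP-started | times = 1 h at 25 °C | detection = Cy5 fluorescence, 0 and 60 min reads | read-out basis = percent inhibition from t60/t0 fluorescence ratio | control set = DMSO and thioflavine S | replication = one well per compound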
FGF22 binding – shifts melting point of recombinant human FGF22; recombinant FGF22 thermal shift, SYPRO orange fluorescence; percent of sucrose octasulfate shift, DMSO zero; actives 1.5% (n = 340,000); activity (Tm shift, normalised), % at 9.99 µM; AID 651658; Q9HCT0;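 active means mean Tm shift, scaled 0 neutral to 100 positive control, at about 1.3% or above, every replicate too, limit read from the data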
Target sequence (Q9HCT0 whole entry, looked up): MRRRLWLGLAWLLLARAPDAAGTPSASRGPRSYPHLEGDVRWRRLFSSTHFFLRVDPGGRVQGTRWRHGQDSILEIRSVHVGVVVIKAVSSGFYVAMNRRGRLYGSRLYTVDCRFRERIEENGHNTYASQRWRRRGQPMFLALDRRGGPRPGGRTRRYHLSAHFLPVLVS
The depositor's hits bear a star; . = not tested or not shown. An excerpt weighted towards active compounds, which were near 3.6% of everything screened.

SMILES	FID counter	ZTA counter	GRIN3A LBD mod	EBNA-1 inh	NS3 helicase inh	FGF22 binding
Cc1ccc(NC(=O)C(=O)NCC2CCCO2)cc1C (stereo unspecified)	-5.5	2.5	0.8	-2.4	10.3	0.3
CC(C)CN(CCNC(=O)c1cn(C)c2ccc(S(=O)(=O)N3CCCC3)cc2c1=O)CC(C)C	-7.6	-3.0	25.6*	5.2	3.5	0.0
COc1ccc(C)cc1NC(=O)C(Sc1nnc(Nc2cc(C)ccc2OC)s1)c1ccccc1 (stereo unspecified)	-23.5	12.4	0.9	-0.8	-12.7	.
COP(=O)(OC)C(Nc1ccc(C)cc1)c1ccc([N+](=O)[O-])cc1 (stereo unspecified)	-6.7	-0.2	15.1*	-6.5	5.3	0.0
CCN(CC)c1ncnc2c1cnn2Cc1ccc(Cl)cc1	-19.6	4.3	-1.6	-2.3	-23.3	43.3*
Cc1ccccc1NC(=O)COC(=O)CCc1c[nH]c2ccccc12	.	20.1	1.7	.	.	0.0
CC1(C)CC(=O)C2=C(C1)NC(SCC(N)=O)=C(C#N)C21CCCCC1	-5.0	-0.6	16.4*	11.9	11.6	.
CC(C)CNC(=O)COC(=O)c1c2c(nc3ccccc13)/C(=C\c1cccs1)CC2	.	.	4.6	.	.	0.0
CC(C)NS(=O)(=O)c1ccc(NC(=S)NC(=O)c2cccc([N+](=O)[O-])c2)cc1	-5.9	-10.2	13.1*	4.2	-4.0	1.0
C[C@@H]1CN([C@H](C)CO)C(=O)c2c(c3ccccc3n2C)-c2ccccc2CO[C@H]1CN(C)Cc1ccc(C(F)(F)F)cc1	.	.	.	.	.	-0.5
Cc1[nH]n(-c2ccccc2)c(=O)c1C=Nc1ccc2[nH]c(=O)[nH]c2c1	-1.3	-0.3	32.7*	-1.1	-18.0	.
CC(=O)Nc1nc(C(=O)O)cs1	13.0	-12.3	-0.4	7.4	-5.0	42.9*
O=C(/C=C/c1ccc([N+](=O)[O-])cc1)OCc1cnc(-c2ccccc2)o1	-3.5	10.9	-1.6	1.2	-0.1	43.7*
O=C(Nc1ccc(F)cc1)Nc1ccccc1F	0.1	-1.7	3.2	3.8	8.5	0.1
COc1cccc(CNC(=O)C[C@@H]2CC[C@H]3[C@@H](COc4ccc(NC(C)=O)cc4C(=O)N3C)O2)c1	.	.	.	.	.	0.2
Oc1cccc(Nc2nc(O)c(/C=C3\C=Nc4ccccc43)s2)c1	4.2	2.8	21.2*	-11.0	-12.1	0.4
CSC(=Nc1ccccc1)N=C(SCc1ccccc1)N(C)C	.	.	11.2*	.	.	0.1
Cc1c(C(=O)OCC(=O)Nc2ccc(S(N)(=O)=O)cc2)oc2c1ccc1ccccc12	-0.8	33.4*	17.5*	72.1*	5.0	-0.1
COc1ccc(/C=C/c2c([N+](=O)[O-])c(=O)n(C)c(=O)n2C)cc1	-1.1	7.4	0.8	3.2	11.9	43.0*
O=C(CN1C(=O)C2C3C=CC(C4CC34)C2C1=O)Nc1cnc2ccccc2c1 (stereo unspecified)	-3.7	-6.5	-43.0	-6.0	-1.1	44.1*
COc1ccc(CCN=C(N)NS(=O)(=O)c2ccc(C)c(C)c2)cc1OC	-32.1	6.6	2.0	-8.6	-7.1	-0.1
CCCC#Cc1ccc2c(c1)O[C@H](CN(C)Cc1cccnc1)[C@H](C)CN([C@@H](C)CO)S2(=O)=O	.	.	.	.	.	-0.1
CCOc1ccc(NC(=O)Nc2cccc(C(=O)O)c2)cc1	4.2	5.3	-12.5	-2.1	2.0	0.2
O=C1N=c2ccccc2=C1c1sc(=S)n(NC(=O)c2cccc(O)c2)c1O	1.4	.	-2.2	.	0.7	16.7*
C/C(=C\c1ccccc1)CN1CCN(Cc2ccc(C)o2)C(CCO)C1 (stereo unspecified)	7.2	-0.1	1.4	-3.1	4.0	43.6*
SMILES	FID counter	ZTA counter	GRIN3A LBD mod	EBNA-1 inh	NS3 helicase inh	FGF22 binding
COc1ccc(S(=O)(=O)N(C)C[C@@H]2OCCCC[C@@H](C)Oc3ccc(NC(=O)NC(C)C)cc3C(=O)N([C@H](C)CO)C[C@H]2C)cc1	.	.	.	.	.	0.0
COc1ccc(C(=O)NC(=S)Nc2cc3oc4ccccc4c3cc2OC)cc1	-5.9	-16.9	-1.0	-12.1	-6.9	44.0*
CCCCCNC(=O)C1CC=CCC1C(=O)O (stereo unspecified)	1.2	-3.9	11.6*	4.7	-3.0	.
C[C@H](CO)N1C[C@H](C)[C@H](CN(C)S(=O)(=O)c2cn(C)cn2)Oc2ccc(NC(=O)C3CC3)cc2C1=O	.	.	.	.	.	0.1
O=C(NC(NC(=S)Nc1c(Cl)cc(Cl)cc1Cl)C(Cl)(Cl)Cl)OCc1ccccc1 (stereo unspecified)	3.3	10.6	20.9*	5.7	2.6	-0.1
Cc1cc2nc(-c3ccc(SCC(=O)Nc4ccc(S(=O)(=O)N5CCCC5)cc4)nc3)[nH]c2cc1C	-6.4	-19.3	21.3*	7.4	3.9	.
O=C1NN(c2ccc(F)c(Cl)c2)C(=O)/C1=C\c1cccc(OC(=O)c2cccs2)c1	-8.3	17.3	24.3*	12.7	4.7	.
c1ccc(-c2cn3c(n2)-c2ccccc2C3)cc1	-2.2	-5.4	12.9*	2.3	2.5	0.1
COC(=O)C[C@H]1CC[C@H]2[C@@H](COc3ccc(NC(=O)c4cncs4)cc3C(=O)N2C)O1	.	.	.	.	.	0.0
CSc1cccc(NC(N)=O)c1	-2.3	1.9	-1.0	-3.5	-12.6	0.1
Cc1noc(C)c1NC(=O)Nc1ccc2c(c1)CC(=O)N([C@H](C)CO)C[C@@H](C)[C@H](CN(C)C(=O)Nc1c(C)noc1C)O2	.	.	.	.	.	0.0
C/C(=N/NC(=O)c1ccccn1)c1c[nH]c2ccccc12	-8.3	-15.3	4.0	-17.6	3.2	-0.1
CC(C)(C)C(=O)NC(=S)Nc1ccccc1N1CCCC1	-11.5	-2.6	-3.7	3.5	-13.2	-0.2
Cc1ccc(NC(=O)Nc2nnc(Cc3ccc([N+](=O)[O-])cc3)s2)cc1	2.2	1.1	22.1*	-5.9	-5.7	0.2
COc1ccc(NC(=O)COc2nsnc2N2CCOCC2)c(OC)c1	-32.1	-4.9	14.0*	1.1	21.2	-0.1
COc1ccc(-c2csc(NC(=O)CN3C(=O)C4CC=CCC4C3=O)n2)cc1OC (stereo unspecified)	-41.8	-10.9	-1.2	-6.7	-23.7	-0.2
COc1ccc(Cl)cc1C(=O)Nc1ccc(NC(=O)c2ccco2)cc1	-0.3	0.4	17.5*	-3.5	-2.6	.
CCOc1ccc(OCC(=O)OCC(=O)Nc2ccccc2C#N)cc1	.	.	-0.1	.	.	-0.4
CNC[C@H]1OCCCC[C@@H](C)Oc2ccc(NC(=O)Nc3ccccc3)cc2C(=O)N([C@@H](C)CO)C[C@H]1C	.	.	.	.	.	-0.7

Bioassay records as filed in PubChem.
